# From ChEMBL document CHEMBL5678798 (Clin Cancer Res, 2009)
# The source made the active and inactive calls. The rule behind the calls is not given here.
# Columns and labels:
# NCI-H929 [1] = assay: Antiproliferative activity against human NCI-H929 cells assessed as reduction in cell viability after 72 hrs by CellTiter-Glo assay; assay type: functional, cell-based; conditions: NCI-H929, 72 h
# Outline: (§1)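 Cells seeded in 96-well plates, left overnight at 37°C, then exposed to a range of test concentrations for 72 h. Viability read by CellTiter-Glo luminescence; IC50 from four-parameter curve fit. Lines kept at 37°C, 5% CO2, in recommended growth medium.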
# [2] = biological target: cGMP-dependent protein kinase 1 (Homo sapiens) (UniProt Q13976); assay: Inhibition of N-terminal 6His-tagged recombinant full-length human PKG1beta expressed in baculovirus infected Sf21 cells at 3 uM by filter binding assay relative to control
# Chain of cGMP-dependent protein kinase 1 (Homo sapiens) (Q13976 whole entry): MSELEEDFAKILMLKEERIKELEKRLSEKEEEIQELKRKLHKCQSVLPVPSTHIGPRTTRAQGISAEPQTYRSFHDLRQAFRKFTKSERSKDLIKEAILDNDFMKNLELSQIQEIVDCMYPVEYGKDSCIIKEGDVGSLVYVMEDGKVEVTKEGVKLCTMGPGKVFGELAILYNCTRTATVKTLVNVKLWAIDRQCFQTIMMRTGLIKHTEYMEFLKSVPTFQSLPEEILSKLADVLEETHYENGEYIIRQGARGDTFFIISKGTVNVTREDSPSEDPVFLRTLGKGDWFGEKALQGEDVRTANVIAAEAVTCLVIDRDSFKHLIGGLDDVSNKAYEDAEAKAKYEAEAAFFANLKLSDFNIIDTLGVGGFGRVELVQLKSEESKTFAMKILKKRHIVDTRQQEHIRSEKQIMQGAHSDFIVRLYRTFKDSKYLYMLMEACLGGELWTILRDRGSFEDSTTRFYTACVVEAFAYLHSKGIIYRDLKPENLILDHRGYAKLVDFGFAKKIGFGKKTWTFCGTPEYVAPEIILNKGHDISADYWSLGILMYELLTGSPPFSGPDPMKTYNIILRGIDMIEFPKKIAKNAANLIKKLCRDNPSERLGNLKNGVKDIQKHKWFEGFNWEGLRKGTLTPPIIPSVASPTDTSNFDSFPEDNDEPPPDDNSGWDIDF
# Outline: (§2)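 KinaseProfiler panel of 233 kinases: radiometric filter-binding activity assays with compound at 0.3 or 3 µmol/L. Read-out is percent inhibition.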
# A673 = assay: Antiproliferative activity against human A673 cells assessed as reduction in cell viability after 72 hrs by CellTiter-Glo assay; assay type: functional, cell-based; conditions: A673, 72 h; outline: as §1
# [3] = biological target: Insulin receptor-related protein (Homo sapiens, UniProt P14616); assay: Inhibition of N-terminal 6His-tagged recombinant human IRR (944 to 1266 residues) expressed in baculovirus infected Sf21 cells by filter binding assay
# [4] = biological target: Insulin receptor (Mus musculus) (UniProt P15208); conditions: CD-1, dose 30.0 mg/kg, route po, time 21.0 day
# Chain of Insulin receptor (Mus musculus) (P15208 28-748 limits assumed): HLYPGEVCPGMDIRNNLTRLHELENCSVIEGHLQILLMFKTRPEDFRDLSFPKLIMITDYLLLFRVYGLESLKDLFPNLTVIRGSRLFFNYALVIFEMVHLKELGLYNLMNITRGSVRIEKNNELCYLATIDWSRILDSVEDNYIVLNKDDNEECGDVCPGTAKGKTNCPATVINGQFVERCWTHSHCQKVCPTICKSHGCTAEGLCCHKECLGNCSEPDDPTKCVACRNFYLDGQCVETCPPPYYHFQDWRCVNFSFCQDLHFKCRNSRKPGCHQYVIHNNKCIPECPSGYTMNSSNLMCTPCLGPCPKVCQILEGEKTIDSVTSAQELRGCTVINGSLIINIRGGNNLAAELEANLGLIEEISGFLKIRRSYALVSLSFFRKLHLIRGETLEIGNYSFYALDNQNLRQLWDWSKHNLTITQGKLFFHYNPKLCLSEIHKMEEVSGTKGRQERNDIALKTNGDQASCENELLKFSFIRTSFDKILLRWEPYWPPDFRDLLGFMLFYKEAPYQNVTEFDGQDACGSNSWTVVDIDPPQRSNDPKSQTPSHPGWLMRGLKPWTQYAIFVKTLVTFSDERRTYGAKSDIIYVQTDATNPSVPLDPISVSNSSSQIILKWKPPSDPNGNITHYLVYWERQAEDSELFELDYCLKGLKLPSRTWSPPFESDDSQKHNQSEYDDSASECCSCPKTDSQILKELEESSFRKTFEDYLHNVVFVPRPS
# Chain of Insulin receptor (Mus musculus) (P15208 753-1372 limits assumed): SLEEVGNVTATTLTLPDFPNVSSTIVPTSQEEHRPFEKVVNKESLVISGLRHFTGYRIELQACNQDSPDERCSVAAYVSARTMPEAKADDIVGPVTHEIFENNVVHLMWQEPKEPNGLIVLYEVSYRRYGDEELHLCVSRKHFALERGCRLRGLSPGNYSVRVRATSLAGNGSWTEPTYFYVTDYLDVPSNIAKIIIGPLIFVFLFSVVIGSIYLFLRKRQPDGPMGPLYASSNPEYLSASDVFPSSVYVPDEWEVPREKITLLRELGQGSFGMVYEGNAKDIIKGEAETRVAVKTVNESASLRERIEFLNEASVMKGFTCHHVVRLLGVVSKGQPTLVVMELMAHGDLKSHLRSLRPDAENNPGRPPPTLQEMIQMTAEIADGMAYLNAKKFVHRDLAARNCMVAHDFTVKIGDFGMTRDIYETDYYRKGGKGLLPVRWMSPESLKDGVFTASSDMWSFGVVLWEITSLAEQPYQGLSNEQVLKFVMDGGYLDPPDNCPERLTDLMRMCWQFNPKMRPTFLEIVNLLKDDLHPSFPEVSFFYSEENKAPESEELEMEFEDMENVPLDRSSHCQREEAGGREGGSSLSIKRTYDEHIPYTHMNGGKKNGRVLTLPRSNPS
# [5] = biological target: Tyrosine-protein kinase Fes/Fps (Homo sapiens, UniProt P07332); assay: Inhibition of N-terminal His6-tagged recombinant full length human Fes expressed in baculovirus infected Sf21 cells by filter binding assay
# Chain of Tyrosine-protein kinase Fes/Fps (P07332 whole entry): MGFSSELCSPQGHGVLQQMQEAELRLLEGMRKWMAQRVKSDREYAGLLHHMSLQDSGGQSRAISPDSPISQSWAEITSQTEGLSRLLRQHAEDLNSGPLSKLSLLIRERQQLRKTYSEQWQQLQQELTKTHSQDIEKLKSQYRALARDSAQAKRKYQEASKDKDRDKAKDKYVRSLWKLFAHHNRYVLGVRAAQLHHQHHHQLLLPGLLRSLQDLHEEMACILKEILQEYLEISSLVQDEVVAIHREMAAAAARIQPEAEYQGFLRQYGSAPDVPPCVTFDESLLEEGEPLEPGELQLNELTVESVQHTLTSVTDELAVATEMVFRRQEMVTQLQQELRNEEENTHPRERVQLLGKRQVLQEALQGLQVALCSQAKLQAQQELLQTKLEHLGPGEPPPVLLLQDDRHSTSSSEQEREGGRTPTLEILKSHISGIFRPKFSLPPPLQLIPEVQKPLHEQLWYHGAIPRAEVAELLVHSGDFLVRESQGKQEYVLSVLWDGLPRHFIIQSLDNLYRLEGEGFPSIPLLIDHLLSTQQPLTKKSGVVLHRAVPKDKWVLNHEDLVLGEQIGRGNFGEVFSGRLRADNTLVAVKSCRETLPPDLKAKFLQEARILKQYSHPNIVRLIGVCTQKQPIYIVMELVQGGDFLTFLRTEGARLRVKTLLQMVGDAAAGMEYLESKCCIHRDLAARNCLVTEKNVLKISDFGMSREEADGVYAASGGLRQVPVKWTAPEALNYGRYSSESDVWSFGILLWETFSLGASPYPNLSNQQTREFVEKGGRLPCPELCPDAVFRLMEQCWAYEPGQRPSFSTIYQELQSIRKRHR
# NCI-H1299 = assay: Antiproliferative activity against human NCI-H1299 cells assessed as reduction in cell viability after 72 hrs by CellTiter-Glo assay; assay type: functional, cell-based; conditions: NCI-H1299, 72 h; outline: as §1
# [6] = Antiproliferative activity against human SR-786 cells assessed as reduction in cell viability after 72 hrs by CellTiter-Glo assay; assay type: functional, cell-based; conditions: SR-786, 72 h; outline: as §1
# [7] = biological target: Serine/threonine-protein kinase pim-1 (Homo sapiens) (UniProt P11309); assay: Inhibition of N-terminal GST-tagged recombinant human full-length Pim-1 expressed in Escherichia coli cells at 0.3 uM by filter binding assay relative to control
# Outline: (§3)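 Outsourced single-concentration screen in a commercial panel of 233 protein kinases, run as radiometric filter-binding activity assays. Test agent was tested at 0.3 or 3 µmol/L, as given in each line, from a 10 mmol/L DMSO stock. Activity is expressed as percent inhibition relative to control.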
# MCF7 [8] = assay: Induction of cell cycle arrest in human MCF7 cells assessed as decrease in cells accumulation at G2/M phase at 0.03 to 10 uM incubated for 24 to 48 hrs by propidium iodide staining based flow cytometric analysis; assay type: functional; conditions: dose 0.03-10 µM, time lower 24.0 hrs, time upper […]
# Outline: (§4)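 COLO 205, MCF-7 or NCI-H929 cells seeded in 96-well plates overnight at 37°C, then exposed to DMSO or increasing compound concentrations for 24 or 48 h. Fixed and stained with propidium iodide (Vindelov method), then analysed by flow cytometry for sub-G1, G1, S and G2-M fractions. Experiment repeated twice.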
# [9] = Inhibition of C-terminal His6-tagged human full length CDK2/N-terminal GST-tagged human full length cyclinA expressed in baculovirus infected Sf21 cells at 3 uM by filter binding assay relative to control; conditions: condition cancer; outline: as §2
# [10] = biological target: Tyrosine-protein kinase Yes (Homo sapiens) (UniProt P07947); assay: Inhibition of N-terminal His6 tagged recombinant full-length human Yes expressed in baculovirus infected Sf21 cells at 0.3 uM by filter binding assay relative to control; outline: as §3
# [11] = biological target: Macrophage colony-stimulating factor 1 receptor (Homo sapiens) (UniProt P07333); assay: Inhibition of N-terminal His6-tagged recombinant human Fms (538 to end residues) expressed in baculovirus infected Sf21 cells at 0.3 uM by filter binding assay relative to control
# [12] = biological target: Calcium/calmodulin-dependent protein kinase kinase 2 (Homo sapiens, UniProt Q96RR4); assay: Inhibition of CAMKK2 (unknown origin)
# Chain of Calcium/calmodulin-dependent protein kinase kinase 2 (Q96RR4 whole entry): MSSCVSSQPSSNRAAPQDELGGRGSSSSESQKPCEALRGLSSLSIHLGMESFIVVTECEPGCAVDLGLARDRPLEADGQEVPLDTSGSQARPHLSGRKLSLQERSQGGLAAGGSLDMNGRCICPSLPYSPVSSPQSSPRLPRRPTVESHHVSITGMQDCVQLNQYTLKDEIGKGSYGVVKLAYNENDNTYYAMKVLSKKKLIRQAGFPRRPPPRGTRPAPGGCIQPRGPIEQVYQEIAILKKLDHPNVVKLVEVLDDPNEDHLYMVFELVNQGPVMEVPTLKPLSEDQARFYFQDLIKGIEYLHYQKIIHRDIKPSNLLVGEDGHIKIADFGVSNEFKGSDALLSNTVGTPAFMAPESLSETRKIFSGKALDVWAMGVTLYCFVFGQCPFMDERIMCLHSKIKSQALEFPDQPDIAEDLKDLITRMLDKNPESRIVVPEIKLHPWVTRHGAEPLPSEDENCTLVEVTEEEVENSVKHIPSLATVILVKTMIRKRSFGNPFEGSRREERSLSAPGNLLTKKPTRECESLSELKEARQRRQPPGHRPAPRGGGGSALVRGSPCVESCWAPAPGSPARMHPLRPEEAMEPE
# [13] = Inhibition of recombinant mouse N-terminal 6His-tagged full length P110alpha/full length mouse […] expressed in baculovirus infected Sf21 cells at 3 uM by filter binding assay relative to control; conditions: condition cancer
# LNCaP = assay: Antiproliferative activity against human LNCaP cells assessed as reduction in cell viability after 72 hrs by CellTiter-Glo assay; assay type: functional, cell-based; outline: as §1
# [14] = biological target: PI3K p110 alpha/p85 alpha (Mus musculus) (UniProt P26450+P42337); assay: Inhibition of recombinant mouse N-terminal 6His-tagged full length P110alpha/full length mouse p85alpha expressed in baculovirus infected Sf21 cells at 0.3 uM by filter binding assay relative to control
# SK-OV-3 = assay: Antiproliferative activity against human SK-OV-3 cells assessed as reduction in cell viability after 72 hrs by CellTiter-Glo assay; assay type: functional, cell-based; conditions: SK-OV-3, 72 h; outline: as §1
# [15] = biological target: Serine/threonine-protein kinase Nek11 (Homo sapiens) (UniProt Q8NG66); assay: Inhibition of 6His-tagged recombinant human full-length NEK11 expressed in baculovirus infected Sf21 cells at 0.3 uM by filter binding assay relative to control; outline: as §2
# Chain of Serine/threonine-protein kinase Nek11 (Homo sapiens) (Q8NG66 whole entry): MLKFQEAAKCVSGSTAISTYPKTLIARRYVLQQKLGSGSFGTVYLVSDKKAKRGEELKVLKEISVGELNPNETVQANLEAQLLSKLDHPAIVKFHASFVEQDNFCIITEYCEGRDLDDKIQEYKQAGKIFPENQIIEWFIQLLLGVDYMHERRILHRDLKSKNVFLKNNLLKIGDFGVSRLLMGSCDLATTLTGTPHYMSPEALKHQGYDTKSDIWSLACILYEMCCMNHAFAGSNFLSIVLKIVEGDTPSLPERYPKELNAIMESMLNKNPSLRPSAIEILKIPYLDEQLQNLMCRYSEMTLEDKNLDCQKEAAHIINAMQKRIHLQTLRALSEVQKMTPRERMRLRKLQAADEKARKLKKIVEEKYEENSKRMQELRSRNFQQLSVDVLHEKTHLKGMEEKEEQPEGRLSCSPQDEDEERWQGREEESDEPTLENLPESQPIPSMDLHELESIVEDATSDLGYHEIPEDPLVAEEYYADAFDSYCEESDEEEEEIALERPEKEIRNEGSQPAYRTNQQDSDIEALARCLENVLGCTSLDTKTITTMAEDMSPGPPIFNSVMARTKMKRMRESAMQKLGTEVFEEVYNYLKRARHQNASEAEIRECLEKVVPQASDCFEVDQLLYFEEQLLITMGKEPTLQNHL
# [16] = biological target: Serine/threonine-protein kinase PAK 4 (Homo sapiens) (UniProt O96013); assay: Inhibition of N-terminal His6/C-terminal GST-tagged recombinant human PAK4 (295 to end residues) expressed in baculovirus infected Sf21 cells at 3 uM by filter binding assay relative to control
# MCF7 [17] = assay: Antiproliferative activity against human MCF7 cells assessed as reduction in cell viability after 72 hrs by CellTiter-Glo assay; assay type: functional, cell-based; conditions: MCF7, 72 h; outline: as §1
# NCI-H929 [18] = assay: Induction of cell cycle arrest in human NCI-H929 cells assessed as cells accumulation at G2 phase at 1 umol/L incubated for 48 hrs by propidium iodide staining based flow cytometric analysis (reference value: 33%); assay type: functional; conditions: dose 1 µmol/L, at 1 µM; outline: as §4
# JJN-3 = assay: Antiproliferative activity against human JJN-3 cells assessed as reduction in cell viability after 72 hrs by CellTiter-Glo assay; assay type: functional, cell-based; conditions: JJN-3, 72 h; outline: as §1
# COLO 205 = assay: Induction of cell cycle arrest in human COLO 205 cells assessed as decrease in cells accumulation at G2/M phase at 0.03 to 10 uM incubated for 24 to 48 hrs by propidium iodide staining based flow cytometric analysis; assay type: functional; conditions: dose 0.03-10 µM, time lower 24.0 hrs, time upper […]; outline: as §4
# [19] = biological target: Discoidin domain-containing receptor 2 (Homo sapiens) (UniProt Q16832); assay: Inhibition of N-terminal His6-tagged recombinant human DDR2 (467 to end residues) expressed in baculovirus infected Sf21 cells at 0.3 uM by filter binding assay relative to control
# Chain of Discoidin domain-containing receptor 2 (Homo sapiens) (Q16832 whole entry, the tested form may be a part): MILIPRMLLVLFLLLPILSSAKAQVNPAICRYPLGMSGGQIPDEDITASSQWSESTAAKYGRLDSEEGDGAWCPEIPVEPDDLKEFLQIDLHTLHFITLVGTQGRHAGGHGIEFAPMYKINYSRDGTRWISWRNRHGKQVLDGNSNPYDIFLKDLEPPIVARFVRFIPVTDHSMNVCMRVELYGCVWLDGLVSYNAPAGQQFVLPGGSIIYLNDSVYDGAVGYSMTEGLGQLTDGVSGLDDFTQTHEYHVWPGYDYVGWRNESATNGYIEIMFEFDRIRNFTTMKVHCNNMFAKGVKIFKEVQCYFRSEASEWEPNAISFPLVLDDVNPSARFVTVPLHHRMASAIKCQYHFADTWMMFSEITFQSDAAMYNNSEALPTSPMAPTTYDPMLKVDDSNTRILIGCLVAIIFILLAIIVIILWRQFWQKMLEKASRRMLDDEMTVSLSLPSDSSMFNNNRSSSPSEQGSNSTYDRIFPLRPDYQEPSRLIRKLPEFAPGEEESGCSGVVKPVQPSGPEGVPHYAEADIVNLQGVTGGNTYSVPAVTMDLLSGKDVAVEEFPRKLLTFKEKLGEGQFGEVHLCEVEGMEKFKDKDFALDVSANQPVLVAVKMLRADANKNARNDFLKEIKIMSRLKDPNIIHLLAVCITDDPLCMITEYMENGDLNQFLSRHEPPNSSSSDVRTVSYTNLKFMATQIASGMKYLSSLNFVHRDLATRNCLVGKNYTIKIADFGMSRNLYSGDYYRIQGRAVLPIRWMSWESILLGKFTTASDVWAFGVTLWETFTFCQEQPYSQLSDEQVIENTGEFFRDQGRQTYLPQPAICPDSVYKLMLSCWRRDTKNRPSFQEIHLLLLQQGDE
# [20] = biological target: Proto-oncogene tyrosine-protein kinase receptor Ret (Homo sapiens) (UniProt P07949); assay: Inhibition of N-Terminal GST-tagged recombinant human Ret (658 to end residues) expressed in baculovirus infected Sf21 cells at 0.3 uM by filter binding assay relative to control; outline: as §2
# [21] = biological target: Protein-tyrosine kinase 6 (Homo sapiens) (UniProt Q13882); assay: Inhibition of N-terminal His6-tagged recombinant full-length human BRK expressed in baculovirus infected Sf21 cells at 3 uM by filter binding assay relative to control
smiles,measurement,setting,value
CCc1cc(Nc2nccc(-c3c(-c4ccc(OC)c(C(=O)Nc5c(F)cccc5F)c4)nc4ccccn34)n2)c(OC)cc1N1CCC(N2CCN(S(C)(=O)=O)CC2)CC1,IC50,NCI-H929 [1],0.081 µM
same,inhibition,[2],32%
same,IC50,A673,> 30 µM
same,IC50,[3],0.488 µM
same,inhibition,[4],inactive
same,IC50,[5],0.148 µM
same,IC50,NCI-H1299,> 20 µM
same,IC50,[6],> 30 µM
same,inhibition,[7],-8%
same,Activity,MCF7 [8],Active
same,inhibition at 3 µM,[9],8%
same,inhibition,[10],0%
same,inhibition,[11],10%
same,IC50,[12],> 10 µM
same,inhibition at 3 µM,[13],0%
same,IC50,LNCaP,> 20 µM
same,inhibition,[14],-10%
same,IC50,SK-OV-3,> 20 µM
same,inhibition,[15],-8%
same,inhibition,[16],0%
same,IC50,MCF7 [17],0.137 µM
same,Activity,NCI-H929 [18],8%
same,IC50,JJN-3,> 30 µM
same,Activity,COLO 205,Active
same,inhibition,[19],0%
same,inhibition,[20],30%
same,inhibition,[21],38%
